Data published in ChEMBL document CHEMBL1148285, “Pyridinium cationic lipids in gene delivery: a structure-activity correlation study” (J Med Chem, 2004).

Test system: NCI-H23
Assay: Transfection efficiency in NCI-H23 lung cancer cell line was determined.
Type: functional, cell-based
Details: Homo sapiens
Summary of the method: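 Cationic lipid/cholesterol 1:1 liposomes hydrated in PBS and bath-sonicated (twice 15 min, 65–68 °C; DOTAP/Chol at 37 °C). Lipoplexes with pGL3 (SV40-luciferase) at 2:1 charge ratio, 30 min at 22 °C in Optimem. NCI-H23 cells in RPMI 1640/10% FBS, 20 000 cells/well seeded 24 h before. Exposed 1 h, then medium added for 24 h. Lysate luciferase measured by luminometer, protein by BCA. Triplicate or quadruplicate, mean ± 1 SD.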

Row | SMILES | Activity
1 | CCCCCCCCCC(=O)Oc1ccc(CC[n+]2c(C)cc(C)cc2C)cc1OC(=O)CCCCCCCCC | A
2 | CCCCCCCCCCCCCCCCCC(=O)OCC(COC(=O)CCCCCCCCCCCCCCCCC)[n+]1c(C)cc(C)cc1C | A
3 | CCCCCCCCCCCC(=O)OCC(COC(=O)CCCCCCCCCCC)[n+]1c(C)cc(C)cc1C | A
4 | CCCCCCCCCCCC(=O)Oc1ccc(CC[n+]2c(C)cc(C)cc2C)cc1OC(=O)CCCCCCCCCCC | A
5 | CCCCCCCCCCCCCCCC(=O)Oc1ccc(CC[n+]2c(C)cc(C)cc2C)cc1OC(=O)CCCCCCCCCCCCCCC | A
6 | CCCCCCCCCCCCCC(=O)OCC(COC(=O)CCCCCCCCCCCCC)[n+]1c(C)cc(C)cc1C | A
7 | CCCCCCCCCCCCCC(=O)Oc1ccc(CC[n+]2c(C)cc(C)cc2C)cc1OC(=O)CCCCCCCCCCCCC | A
8 | CCCCCCCCCCCCCCCC(=O)OCC(COC(=O)CCCCCCCCCCCCCCC)[n+]1c(C)cc(C)cc1C | A
9 | CCCCCCCC(=O)Oc1ccc(CC[n+]2c(C)cc(C)cc2C)cc1OC(=O)CCCCCCC | A
10 | CCCCCCCCCCCCCCCCCC(=O)Oc1ccc(CC[n+]2c(C)cc(C)cc2C)cc1OC(=O)CCCCCCCCCCCCCCCCC | A
